Results on 45 compounds are retold here after ChEMBL document CHEMBL1129795, “2-Azetidinone cholesterol absorption inhibitors: structure-activity relationships on the heterocyclic nucleus” (1996).

In test [1] the test system is Cricetinae gen. sp. Briefly: In vivo for cholesterol absorption inhibitory activity using 7-day cholesterol-fed hamster model (expressed as percent change in cholesteryl esters at 50 mg/kg/day). It is filed as functional, Cricetulus griseus. The method, boiled down: (§1)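 Hamsters were fed a high-cholesterol diet for 7 days and gavaged once daily with compound in 0.2 mL corn oil. On the last day, animals were sacrificed and hepatic and serum lipids were determined. Results are given as percent change in hepatic cholesteryl ester or serum cholesterol concentration versus diet-fed controls gavaged with corn oil without drug.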

In test [2] the test system is Cricetinae gen. sp. Briefly: In vivo cholesterol absorption inhibitory activity using 7-day cholesterol-fed hamster model (expressed as percent change in serum cholesterol at 50 mg/kg/day). It is filed as functional, Cricetulus griseus. Summed up: as §1
Test [3] deals with T1, Sterol O-acyltransferase 1 (Rattus norvegicus) (UniProt O70536).
T1 sequence (whole entry): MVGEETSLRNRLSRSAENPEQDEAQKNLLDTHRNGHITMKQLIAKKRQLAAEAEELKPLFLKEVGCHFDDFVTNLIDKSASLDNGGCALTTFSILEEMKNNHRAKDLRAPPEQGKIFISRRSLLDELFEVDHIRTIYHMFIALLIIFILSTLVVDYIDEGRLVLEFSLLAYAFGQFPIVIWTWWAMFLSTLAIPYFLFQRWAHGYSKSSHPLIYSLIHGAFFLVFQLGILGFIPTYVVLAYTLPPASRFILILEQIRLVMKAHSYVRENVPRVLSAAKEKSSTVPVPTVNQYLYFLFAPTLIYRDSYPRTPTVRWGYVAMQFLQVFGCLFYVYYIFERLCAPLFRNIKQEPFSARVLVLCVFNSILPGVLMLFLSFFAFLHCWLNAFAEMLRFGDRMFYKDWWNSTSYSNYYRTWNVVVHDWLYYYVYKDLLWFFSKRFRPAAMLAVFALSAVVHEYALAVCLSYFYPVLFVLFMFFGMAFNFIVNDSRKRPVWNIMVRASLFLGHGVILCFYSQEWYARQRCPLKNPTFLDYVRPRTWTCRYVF
Briefly: In vitro for inhibitory activity against Acyl coenzyme A:cholesterol acyltransferase 1 from rat liver microsomes at 50 uM. Summed up: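 Rat liver microsomes were used to measure ACAT activity as the formation of cholesteryl [3H]oleate from cholesterol and [3H]oleoyl CoA. Results are given as percent inhibition at a single concentration.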

The test system of test [4] is Cricetinae gen. sp. Put plainly: Compound was tested in vivo for Cholesterol absorption inhibitory activity by using 7-day cholesterol-fed hamster model.(change in % change in cholesteryl esters(tested at 50 mg/kg/day). It is filed as functional, Cricetulus griseus. Summed up: as §1
Test [5] deals with Cricetinae gen. sp. Put plainly: Compound was tested in vivo for Cholesterol absorption inhibitory activity by using 7-day cholesterol-fed hamster model.(change in serum cholesterol( tested at 50 mg/kg/day). It is filed as functional. The method, boiled down:
as §1

In the case of `COc1ccc(N2C(=O)[C@H](CCCc3ccccc3)[C@H]2c2ccc([N+](=O)[O-])cc2)cc1`, the Change was 0% in test [1] and -11% in test [2]. The inhibition in test [3] stood at 21%.

Turning to `COc1ccc(N2C(=O)[C@H](CCCc3ccccc3)[C@H]2c2ccccc2)cc1`, the Change in test [1] is listed as -15%; in test [2], -6%. Further, the inhibition in test [3] came out at 22%.

On to `COc1ccc(N2C(=O)[C@H](CCCc3ccccc3)[C@H]2c2cccc(OC)c2)cc1`, for which the Change in test [1] is -24%; in test [2], -17%. Also, in test [3], the inhibition was 21%.

In the case of `COc1ccc(N2C(=O)[C@@H](CCCc3ccccc3)[C@H]2c2ccc(O)cc2)cc1`, the Change is given as -75% in test [1] and -31% in test [2]. In addition, the inhibition in test [3] was determined as 20%.

In the case of `CCCCCCCCCC[C@@H]1C(=O)N(c2ccc(OC)cc2)[C@@H]1c1ccc(OC)cc1`, the Change in test [4] was -15%; in test [5], 0%.

Consider `COc1ccc(N2C(=O)[C@H](CCCc3ccccc3)[C@H]2c2ccc(OC(C)C)cc2)cc1`, for which the Change is on record as -94% in test [1] and -38% in test [2]. Also, in test [3], the inhibition is 59%.

On to `COc1ccc(N2C(=O)[C@H](CCCc3ccccc3)[C@H]2c2ccc(C)cc2)cc1`, for which the Change in test [1] is reported as -21%; in test [2], -20%. Moreover, in test [3], the inhibition stood at 18%.

Turning to `COc1ccc(N2C(=O)[C@H](CCCc3ccccc3)[C@H]2c2ccc(OC)c(OC)c2)cc1`, the Change in test [1] is given as -33%; in test [2], -11%. The inhibition in test [3] is 53%.

Turning to `COc1ccc(N2C(=O)[C@H](CCCc3ccccc3)[C@H]2c2ccc(O)cc2)cc1`, the Change in test [1] is listed as -48%; in test [2], -16%. Moreover, in test [3], the inhibition amounted to 8%.

Consider `COc1ccc(N2C(=O)[C@@H](CCCc3ccccc3)[C@H]2c2cccc(OC)c2)cc1`, for which the Change in test [1] is on record as -54%; in test [2], -19%. In addition, the inhibition in test [3] stood at 39%.

In the case of `CCOc1ccc([C@@H]2[C@@H](CCCc3ccccc3)C(=O)N2c2ccc(OC)cc2)cc1`, the Change was -98% in test [1] and -52% in test [2]. Besides, the inhibition in test [3] was determined as 68%.

With `CCN(CC)c1ccc(N2C(=O)[C@H](CCCc3ccccc3)[C@H]2c2ccc(OC)cc2)cc1`, the Change in test [1] is reported as -95%; in test [2], -51%.

Regarding `COc1ccc([C@@H]2[C@H](CCc3ccccc3)C(=O)N2c2ccc(OC)cc2)cc1`, the Change is listed as -19% in test [1] and 0% in test [2].

With `COc1ccc([C@@H]2[C@H](CCCCCc3ccccc3)C(=O)N2c2ccc(OC)cc2)cc1`, the figures for the Change in test [1] and in test [2] were -70% and -24%, respectively.

Take `COc1ccc([C@@H]2[C@@H](CCCc3ccccc3)C(=O)N2c2ccc(S(C)(=O)=O)cc2)cc1`: the Change in test [1] is reported as -39%; in test [2], 0%.

Consider `CCOc1ccc([C@@H]2[C@H](CCCc3ccccc3)C(=O)N2c2ccc(OC)cc2)cc1`, for which the Change in test [1] is reported as -93%; in test [2], -48%. Further, the inhibition in test [3] is 79%.

For `COc1ccc([C@@H]2[C@@H](CCCc3ccccc3)C(=O)N2c2ccc(OC(F)(F)F)cc2)cc1`, the Change in test [1] is on record as -85%; in test [2] it was -34%.

For `COc1ccc(N2C(=O)[C@H](CCCc3ccccc3)[C@H]2c2ccc(SC)cc2)cc1`, the Change in test [1] and in test [2] was 0% throughout.

Take `COc1ccc([C@@H]2[C@@H](CCCc3ccccc3)C(=O)N2C2CC2)cc1`: the Change in test [1] is -61%; in test [2], -20%.

Take `COc1ccc(N2C(=O)[C@H](CCCc3ccccc3)[C@H]2c2ccc(NS(C)(=O)=O)cc2)cc1`: the Change is reported as -46% in test [1] and -8% in test [2].

On to `COc1ccc(N2C(=O)[C@H](CCCc3ccccc3)[C@H]2c2ccc(CO)cc2)cc1`, for which the figures for the Change in test [1] and in test [2] were -46% and -21%, respectively. Besides, the inhibition in test [3] is -6%.

As for `COc1ccc(N2C(=O)[C@H](CCCc3ccccc3)[C@H]2c2ccc(NC(C)=O)cc2)cc1`, the Change in test [1] is recorded as -26%; in test [2], -4%.

As to `CCC(=O)Oc1ccc(N2C(=O)[C@H](CCCc3ccccc3)[C@H]2c2ccc(OC)cc2)cc1`, the Change in test [4] was -54%; in test [5], -22%.

Take `CC[C@]1(CCCc2ccccc2)C(=O)N(c2ccc(OC)cc2)[C@@H]1c1ccccc1`: the results for the Change in test [1] and in test [2] were -29% and -12%, respectively.

Turning to `COc1ccc(N2C(=O)[C@H](CCCc3ccccc3)[C@H]2c2ccc3c(c2)OCO3)cc1`, the results for the Change in test [1] and in test [2] were -19% and 0%, respectively.

`COc1ccc([C@@H]2[C@@H](CCCc3ccccc3)C(=O)N2c2cc(F)cc(F)c2)cc1`: the Change is -93% in test [1] and -52% in test [2].

Take `COc1ccc(N2C(=O)[C@@H](CCCc3ccccc3)[C@H]2c2ccccc2)cc1`: the Change in test [1] and in test [2] was 0% each time.

As to `CC[C@@]1(CCCc2ccccc2)C(=O)N(c2ccc(OC)cc2)[C@@H]1c1ccccc1`, the Change in test [1] and in test [2] was 0% throughout.

Take `COc1ccc([C@@H]2[C@@H](CCCc3ccccc3)C(=S)N2c2ccc(OC)cc2)cc1`: the Change in test [1] was -23%; in test [2], 0%.

As for `O=C1[C@H](CCCc2ccccc2)[C@@H](c2ccc(O)cc2)N1c1ccc(O)cc1`, the Change in test [1] is reported as -90%; in test [2] it was -35%.

As to `COc1ccc([C@@H]2[C@@H](CCCc3ccccc3)C(=O)N2c2ccc(Oc3ccccc3)cc2)cc1`, the results for the Change in test [1] and in test [2] were -49% and -28%, respectively.

`CCN1C(=O)[C@H](CCCc2ccccc2)[C@H]1c1ccc(OC)cc1`: the figures for the Change in test [1] and in test [2] were -21% and -13%, respectively.

With `C=CCN1C(=O)[C@H](CCCc2ccccc2)[C@H]1c1ccc(OC)cc1`, the Change in test [1] and in test [2] was 0% each time.

Consider `COc1ccc([C@@H]2[C@@H](CCCc3ccccc3)C(=O)N2c2ccccc2OC)cc1`, for which the Change in test [1] was -87%; in test [2], -49%.

`COc1ccc(N2C(=O)[C@H](CCCc3ccccc3)[C@H]2c2ccc(N)cc2)cc1`: the Change in test [1] and in test [2] was 0% throughout. Moreover, in test [3], the inhibition turned out to be 63%.

Consider `COc1ccc([C@@H]2[C@@H](CCCc3ccccc3)C(=O)N2c2cccc(OC)c2)cc1`, for which the values for the Change in test [1] and in test [2] were -91% and -38%, respectively.

For the compound `COc1ccc([C@@H]2[C@@H](CCCc3ccccc3)C(=O)N2c2ccc(OC)cc2)cc1` [SCH-48461], the results for the Change in test [1] and in test [2] were -77.5% and -29%, respectively.

As to `COc1ccc(N2C(=O)[C@H](CCCc3ccccc3)[C@H]2c2ccc(OC(C)(C)C)cc2)cc1`, the Change in test [1] is recorded as -80%; in test [2], -26%.

On to `CCOc1ccc(N2C(=O)[C@H](CCCc3ccccc3)[C@H]2c2ccc(OC)cc2)cc1`, for which the Change in test [1] is recorded as -96%; in test [2], -57%.

As to `COc1ccc([C@@H]2[C@@H](CCCc3ccccc3)C(=O)N2Cc2ccccc2)cc1`, the Change is reported as 16% in test [1] and 0% in test [2].

As to `COc1ccc(N2C(=O)[C@H](CCCc3ccccc3)[C@H]2c2ccc(O)c(O)c2)cc1`, the Change in test [5] turned out to be 0%.

In the case of `COc1ccc([C@@H]2[C@@H](CCCc3ccccc3)C(=O)N2c2ccc([S+](C)[O-])cc2)cc1` (some centres not stated), the results for the Change in test [1] and in test [2] were 0% and -11%, respectively.

`COc1ccc(N2C(=O)[C@H](CCCc3ccccc3)[C@H]2c2ccccc2OC)cc1`: the Change in test [1] and in test [2] was 0% each time.

As for `CCCCCCCCCC[C@H]1C(=O)N(c2ccc(OC)cc2)[C@@H]1c1ccc(OC)cc1`, the Change is recorded as -18% in test [4] and 0% in test [5].

`COc1ccc([C@@H]2[C@@H](CCCc3ccccc3)C(=O)N2C23C[C@H]4C[C@@H](C2)C[C@@H](C3)C4)cc1`: the Change in test [1] and in test [2] was 0% in each case.
